Assay results: ChEMBL document CHEMBL1156609, “9-N-Substituted berberine derivatives: stabilization of G-quadruplex DNA and down-regulation of oncogene c-myc” (Bioorg Med Chem, 2008)
Calls of active or inactive are those of the source. No cut-off for these calls is given here.

What was measured:
Homo sapiens [1] = species on record: Homo sapiens; test: Binding affinity to human c-myc G-quadruplex Pu18 DNA assessed as change melting temperature at 2.0 uM by FRET melting assay
How it was run: (§1)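 FRET melting of dual-labelled Pu18 (5'-FAM/3'-TAMRA), 0.2 μM, in 10 mM Tris–HCl pH 7.2 with 0.2 mM KCl, compound 2.0 μM; fluorescence recorded on a real-time PCR instrument; Tm read from melting curves, ΔTm relative to no-compound control.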

[2] = Binding affinity to duplex F10T DNA assessed as melting temperature at 2.0 uM by FRET melting assay
[3] = Cytotoxicity against human GLC cells by MTT assay; type: functional, cell-based
How it was run: (§2)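 MTT cytotoxicity assay against tumour cells; IC50 taken as mean of three independent assays.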

Homo sapiens [4] = species on record: Homo sapiens; test: Binding affinity to duplex F10T DNA assessed as change melting temperature at 2.0 uM by FRET melting assay
[5] = Inhibition of human c-myc G-quadruplex Pu27 DNA amplification at 5.0 uM by PCR-stop assay
How it was run: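 PCR-stop: Pu27 template with complementary oligomer in 1× PCR buffer, 0.16 mM dNTP, 2.5 U Taq, compound at 1.0, 2.5, 4.0 or 5.0 μM; 94 °C 3 min, then 30 cycles of 94/58/72 °C for 30 s each; products on 15% native PAGE in TBE, silver stained.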

NCI = test: Cytotoxicity against human NCI cells by MTT assay; type: functional, cell-based; how it was run: as §2
Homo sapiens [6] = species on record: Homo sapiens; test: Binding affinity to human c-myc G-quadruplex Pu18 DNA assessed as melting temperature at 2.0 uM by FRET melting assay; how it was run: as §1
Homo sapiens [7] = species on record: Homo sapiens; test: Induction of G-quadruplex formation in human c-myc Pu27 DNA at 10 uM […] by gel electrophoresis
HL-60 [8] = test: Antiproliferative activity against human HL60 cells assessed as cell count and viability at 5 to 10 uM; type: functional, cell-based
How it was run: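 HL60 cells (RPMI-1640, 10% FBS, penicillin/streptomycin, 37 °C, 5% CO2), about 5000 per well, given freshly dissolved compound at 0–10 μM for 4 days, re-dosed at day 5 for a further 4 days; cell count and viability by trypan blue exclusion daily from day 1 to day 8.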

HL-60 [9] = test: Inhibition of human c-myc gene transcription in HL60 cells at 0.7-1.7 uM after 4 days by RT-PCR; type: functional, cell-based

| Compound | ΔTm (Homo sapiens [1]) | Tm [2] | IC50 [3] | ΔTm (Homo sapiens [4]) | IC50 [5] | IC50 (NCI) | Tm (Homo sapiens [6]) | Activity (Homo sapiens [7]) | Activity (HL-60 [8]) | Activity (HL-60 [9]) |
| --- | --- | --- | --- | --- | --- | --- | --- | --- | --- | --- |
| COc1ccc2cc3[n+](cc2c1NCCCN(C)C)CCc1cc2c(cc1-3)OCO2 | 20 °C | 59 °C | 64 µM | 1 °C | 3.3 µM | 29 µM | 74 °C | – | – | – |
| COc1ccc2cc3[n+](cc2c1NCCCN1CCOCC1)CCc1cc2c(cc1-3)OCO2 | 17 °C | 58 °C | 102 µM | 0 °C | 4.8 µM | 85 µM | 71 °C | – | – | – |
| COc1ccc2cc3[n+](cc2c1NCCO)CCc1cc2c(cc1-3)OCO2 | 12 °C | 58 °C | 51 µM | 0 °C | 5.5 µM | 35 µM | 66 °C | – | – | – |
| COc1ccc2cc3[n+](cc2c1NCCN1CCOCC1)CCc1cc2c(cc1-3)OCO2 | 18 °C | 59 °C | 50 µM | 1 °C | 7.1 µM | 50 µM | 72 °C | – | – | – |
| COc1ccc2cc3[n+](cc2c1NCCc1ccccc1)CCc1cc2c(cc1-3)OCO2 | 20 °C | 59 °C | 18 µM | 1 °C | 3.6 µM | 2 µM | 74 °C | – | – | – |
| COc1ccc2cc3[n+](cc2c1OC)CCc1cc2c(cc1-3)OCO2 | 1 °C | – | – | 2 °C | – | – | 55 °C | – | – | – |
| COc1ccc2cc3[n+](cc2c1NCCN(C)C)CCc1cc2c(cc1-3)OCO2 | 19 °C | 58 °C | 56 µM | 0 °C | 3.9 µM | 36 µM | 73 °C | – | – | – |
| COc1ccc2cc3[n+](cc2c1NCCCN1CCCCC1)CCc1cc2c(cc1-3)OCO2 | 24 °C | 59 °C | 69 µM | 1 °C | 3.2 µM | 38 µM | 78 °C | – | – | – |
| COc1ccc2cc3[n+](cc2c1NCCCN1CCCC1)CCc1cc2c(cc1-3)OCO2 | 25 °C | 60 °C | 32 µM | 2 °C | 2.3 µM | 22 µM | 78 °C | – | – | – |
| COc1ccc2cc3[n+](cc2c1NCCN1CCCCC1)CCc1cc2c(cc1-3)OCO2 | 20 °C | 58 °C | 38 µM | 0 °C | 4 µM | 22 µM | 74 °C | – | – | – |
| COc1ccc2cc3[n+](cc2c1NCCCCCCN)CCc1cc2c(cc1-3)OCO2 | 29 °C | 60 °C | 9 µM | 2 °C | 2 µM | 4 µM | 83 °C | Active | Active | Active |
